This data set in a line: Toxicity liver stage against HepG2, at 10uM. It counts as cell-based. Details: test concentration 10 uM, cell line HepG2-A16-CD81EGFP. The following applies: human, HepG2-A16-CD81EGFP cells; read-out: INHIBITION
An outline of the steps:
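Uninfected HepG2-A16-CD81EGFP cells, 3 × 10^3 per well, 1536-well, plated on prespotted compound at 10 μM final, parasite-free screening media added to match infected plates; puromycin 10 μM positive, DMSO 0.5% negative; run in parallel with 48 h PbLuc assay at 37 °C, 5% CO2; viability by CellTiter-Glo luminescence, normalized to controls.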
For `CCN(C1CCS(=O)(=O)C1)S(=O)(=O)c1cccc2cc(C)cnc12` (stereo unspecified), the cytotoxicity at 10 µM is -11%.

As to `OCc1ccc(OCC(F)(F)F)cc1`, the cytotoxicity at 10 µM is -11.9%.

As to `O=C(C1CCOCC1)N1C[C@@H](F)[C@@H](OCc2nc3cc(F)ccc3[nH]2)C1`, the cytotoxicity at 10 µM is -9.9%.

Consider `CO[C@@H]1CN(C)S(=O)(=O)[C@@]12CCN(Cc1ccccc1)C2`, for which the cytotoxicity at 10 µM stood at 3.02%.

With `COCCOC(=O)N1CCN2C[C@@H](CO)[C@H](c3ccccc3)[C@H]2C1`, the cytotoxicity at 10 µM was found to be 3.44%.

Regarding `COC(=O)CCC(=O)N(Cc1ccc2cc[nH]c2c1)C1CC1`, the cytotoxicity at 10 µM is -3.4%.

On to `Cc1nn(C2CCS(=O)(=O)C2)c(C)c1CC(=O)NCc1ccccc1Cl` (stereo unspecified), for which the cytotoxicity at 10 µM was -0.178%.

As for `COc1ccc(CN2CCO[C@H]3CN(C(C)=O)CC[C@H]3C2=O)cc1`, the cytotoxicity at 10 µM is -138%.

`CS(=O)(=O)N1CC[C@@H]2OC(COCC(=O)N3CCCC3)CC[C@@H]21` (stereo partly specified): the cytotoxicity at 10 µM came to 1.56%.

On to `COc1nn(C)c2c1CCCN(C(=O)c1ccc(C)c(F)c1)C2`, for which the cytotoxicity at 10 µM came to 8.21%.

As to `Cn1cc(C[C@H]2[C@H](O)CCN2C(=O)C2CCCC2)cn1`, the cytotoxicity at 10 µM was -3.49%.

As for `CN(Cc1cn2c(n1)CN(C(=O)C1CCOCC1)CC2)Cc1ccco1`, the cytotoxicity at 10 µM was -1.46%.

With `O=S(=O)(C1CC1)N1CCC2(COCc3cnc(N4CCOCC4)nc32)C1` (stereo unspecified), the cytotoxicity at 10 µM was -5.44%.

As for `O=C(NCCN1CCOCC1)c1ccn(COc2ccc(F)cc2)n1`, the cytotoxicity at 10 µM was found to be 6.17%.

For the molecule `CCc1noc(C2CCCCN2C(=O)c2cccnc2)n1` (stereo unspecified), the cytotoxicity at 10 µM was found to be 8.52%.

On to `CC(=O)N1CCCC(c2ccnc(Nc3cnccn3)c2)C1` (stereo unspecified), for which the cytotoxicity at 10 µM came out at 9.37%.

For the molecule `CS(=O)(=O)c1cncnc1C1CCCN(C(=O)Nc2ccccc2F)C1` (stereo unspecified), the cytotoxicity at 10 µM was -0.675%.

Take `COc1ccccc1-c1cc(C(=O)N(C)C)c2cnn(C)c2n1`: the cytotoxicity at 10 µM turned out to be 10.6%.

Regarding `Cc1cc(-n2c(C)cn(CN(C)CC3CC3)c2=O)no1`, the cytotoxicity at 10 µM is -2.95%.

On to `COCCC1(C(=O)NCCc2nncn2C2CC2)CCC1`, for which the cytotoxicity at 10 µM is -9.22%.

Take `O=C(c1cscn1)N(CCCO)S(=O)(=O)c1cccs1`: the cytotoxicity at 10 µM was -11.3%.

Take `Cc1nc(C)c(C(=O)N2Cc3cc(F)ccc3CC2C)o1` (stereo unspecified): the cytotoxicity at 10 µM came out at 6.07%.

For the molecule `CCC(C)(NC(=O)CCN1CCOC1=O)C(=O)OC` (stereo unspecified), the cytotoxicity at 10 µM is -16%.

For the molecule `COC(=O)CCNC(=O)c1ccc(OCc2ccccc2)nc1`, the cytotoxicity at 10 µM was found to be 4.93%.

For `OCCN(Cc1cccnc1)c1ccc(Br)cn1`, the cytotoxicity at 10 µM was 21.4%.

Turning to `Cc1cc(C)c(CNC(=O)N2CCC(N3CCNC3=O)CC2)c(C)c1`, the cytotoxicity at 10 µM is -2.22%.

For `CC(C)NC(=O)CCNC(=O)Nc1cnn(-c2ccccc2Cl)c1`, the cytotoxicity at 10 µM turned out to be 1.75%.

For the molecule `Cn1cccc1C(=O)OCCNC(=O)c1ccccc1`, the cytotoxicity at 10 µM was found to be 14.7%.

On to `CC(C)NC(=O)c1cccc(NC(=O)CCCc2nc(C(C)C)no2)c1`, for which the cytotoxicity at 10 µM amounted to 5.51%.

Regarding `Cc1cccc(CNC2CCN(CCc3ccncc3)CC2)c1C`, the cytotoxicity at 10 µM is -9.04%.

As to `Cc1nn(C)c(C)c1OCC(=O)NCc1cccc(CO)c1`, the cytotoxicity at 10 µM was -7.73%.

Consider `O=C(Nc1ccccc1)NC1CCN(C2CCOC2)CC1` (stereo unspecified), for which the cytotoxicity at 10 µM came to 7.76%.

Take `Cc1[nH]ccc1C(=O)N(Cc1ccc(O)cc1)CC1CC1`: the cytotoxicity at 10 µM came out at 6.99%.

Take `O=C(CC1CCCO1)NCCc1ccccc1Br` (stereo unspecified): the cytotoxicity at 10 µM was 5.63%.

For the molecule `CC(C)(NC(=O)c1cnc(-c2ccccc2F)s1)C(N)=O`, the cytotoxicity at 10 µM amounted to 6.96%.

Regarding `COc1ccccc1-c1csc(NC(=O)N2CCN(C)CC2C)n1` (stereo unspecified), the cytotoxicity at 10 µM is -3.24%.

As to `O=C(CCCNC(=O)Nc1ccc(F)cc1F)Nc1cn[nH]c1`, the cytotoxicity at 10 µM is 9.19%.

Consider `CCOCC(=O)NCC(C)(O)c1cc(C)oc1C` (stereo unspecified), for which the cytotoxicity at 10 µM was determined as 1.85%.

For the molecule `Cc1cc(-c2nc(C3(NC(=O)OC(C)(C)C)CCC3)no2)on1`, the cytotoxicity at 10 µM is 5.98%.

In the case of `CCN(c1ccc(C(=O)N(Cc2cnn(C)c2)C(C)C)cn1)C(C)C`, the cytotoxicity at 10 µM came to 16.2%.

Consider `COc1ccccc1OCC(=O)Nc1ncccc1OC(F)F`, for which the cytotoxicity at 10 µM was 7.25%.

`O=C(CN1CCOCC1)N1CCC2(CCCN(C3CCOCC3)C2=O)C1` (stereo unspecified): the cytotoxicity at 10 µM is -129%.

`O=C(NCC1(O)CCCCC1)c1coc(COc2cccc(F)c2)n1`: the cytotoxicity at 10 µM is -136%.

For the molecule `CCOCc1nc2c(c(N3CC=CC3)n1)CCN(CC1CC1)CC2`, the cytotoxicity at 10 µM is -21.2%.

For the molecule `Cc1ccccc1N1CC(C)N(Cc2ccc(C)c(F)c2F)CC1=O` (stereo unspecified), the cytotoxicity at 10 µM is -1.66%.

As for `CC(C)Cc1noc(CN(C)c2cc(N(C)C)ncn2)n1`, the cytotoxicity at 10 µM was -0.75%.

`Nc1nc(CCC(=O)N2C[C@@H](CN3CCCC3)C[C@H](CO)C2)n[nH]1`: the cytotoxicity at 10 µM is -0.445%.

As for `Cc1cnn(C(C)C(=O)NCC2CCN(c3cnn(C)c(=O)c3)CC2)c1` (stereo unspecified), the cytotoxicity at 10 µM came out at 2.81%.

With `Cc1cc2ccccc2n1CCC(=O)N1CCC[C@H]1C(N)=O`, the cytotoxicity at 10 µM is -0.338%.

For the molecule `COc1cccc(N2CCN(C(=O)C(OC)c3ccccc3)CC2=O)c1` (stereo unspecified), the cytotoxicity at 10 µM was -0.693%.

`CCc1cc(N(C)Cc2noc(C(C)C)n2)nc(N2CCOCC2)n1`: the cytotoxicity at 10 µM stood at 0.515%.

As to `CC(C)N1CCC(CC(=O)N2CCCCC2CCn2cccn2)CC1` (stereo unspecified), the cytotoxicity at 10 µM was -3.77%.

Consider `O=C1CC2(CCCC2)CC(=O)N1Cc1nc2ncccn2n1`, for which the cytotoxicity at 10 µM worked out at 2.49%.

For the molecule `c1ccc2c(c1)CC(Cc1cc(N3CCCC3)cnn1)CCO2` (stereo unspecified), the cytotoxicity at 10 µM is -5.5%.

In the case of `Cc1ccc(OC2(C(=O)NC(C)Cc3ccsc3)CCNCC2)cc1` (stereo unspecified), the cytotoxicity at 10 µM was -15.4%.

`CC(C)C(C)n1nccc1NC(=O)Cn1cnc2ccccc21` (stereo unspecified): the cytotoxicity at 10 µM came out at 10.8%.

Turning to `COc1ccc([C@@H]2CN(c3cnccn3)C[C@H]2N(C)C)cc1`, the cytotoxicity at 10 µM turned out to be 6.55%.

Turning to `Cc1cc(C)c2nc(CN3CCC(CN)C3)cc(O)c2c1` (stereo unspecified), the cytotoxicity at 10 µM was -14.8%.

In the case of `COc1ccccc1CNC(=O)C[S+]([O-])Cc1cc(C)on1` (stereo unspecified), the cytotoxicity at 10 µM was -4.92%.

Consider `Cc1cnn(CC2CCCN2C(=O)c2c(C)noc2C(C)C)c1` (stereo unspecified), for which the cytotoxicity at 10 µM is -0.502%.

On to `Cc1cnn(C2CCCN(C(=O)Cc3cn4ccsc4n3)C2)c1` (stereo unspecified), for which the cytotoxicity at 10 µM is -4.89%.

Turning to `O=C(c1cnc(-c2ccccn2)s1)N1CCCC1Cn1cccn1` (stereo unspecified), the cytotoxicity at 10 µM is -5%.

For `COc1ccccc1C(=O)NC(CC(=O)O)c1cccs1` (stereo unspecified), the cytotoxicity at 10 µM was -0.337%.

As for `COCCN1C[C@@H](C)[C@@]2(COCCN(C(=O)c3ccncc3)C2)C1`, the cytotoxicity at 10 µM was 5.71%.

Turning to `COCCN1C[C@@H]2CN(Cc3ccoc3)CCC[C@]2(C(=O)O)C1`, the cytotoxicity at 10 µM is -139%.

Regarding `O=C(NCc1cn2c(n1)CN(Cc1ccccn1)CC2)C1CCC1`, the cytotoxicity at 10 µM worked out at 7.49%.

On to `O=C(NCc1ccccn1)[C@@H]1COC[C@H]2CN(c3ncccn3)C[C@H]21`, for which the cytotoxicity at 10 µM worked out at 7.31%.

Take `CN1CCN([C@@H]2CCN(C3CCOCC3)[C@H]2Cc2cnn(C)c2)CC1`: the cytotoxicity at 10 µM was 5.07%.

Consider `CNC(=O)c1cc2c(nc1NCC1CC1)CCN(S(C)(=O)=O)CC2`, for which the cytotoxicity at 10 µM turned out to be 5.57%.

With `Cc1ccc(CN2Cc3nccn3CC(Cn3cncn3)C2)s1` (stereo unspecified), the cytotoxicity at 10 µM was -141%.

On to `CC1CCC(n2cc3nc(N)[nH]cc-3c2=O)CC1` (stereo unspecified), for which the cytotoxicity at 10 µM was -0.0237%.

(Values after ChEMBL document CHEMBL4513216, “Probing the Open Global Health Chemical Diversity Library for Multistage-Active Starting Points for Next-Generation Antimalarials” (ACS Infect Dis, 2020).)
